Results reported in ChEMBL document CHEMBL4725242, “Discovery of GS-9688 (Selgantolimod) as a Potent and Selective Oral Toll-Like Receptor 8 Agonist for the Treatment of Chronic Hepatitis B” (J Med Chem, 2020).
Active and inactive are the calls of the source.

Columns and labels:
[1] = target: Toll-like receptor 5 (Homo sapiens) (UniProt O60602); assay: Agonist activity at human TLR5 expressed in HEK293 cells assessed as increase in NF-kappaB activation up to 10 uM incubated for 24 hrs by quanti-blue SEAP reporter gene assay; format: cell-based; settings: dose microM <=10, time 24.0 hrs
Toll-like receptor 5 (Homo sapiens), sequence (O60602 whole entry): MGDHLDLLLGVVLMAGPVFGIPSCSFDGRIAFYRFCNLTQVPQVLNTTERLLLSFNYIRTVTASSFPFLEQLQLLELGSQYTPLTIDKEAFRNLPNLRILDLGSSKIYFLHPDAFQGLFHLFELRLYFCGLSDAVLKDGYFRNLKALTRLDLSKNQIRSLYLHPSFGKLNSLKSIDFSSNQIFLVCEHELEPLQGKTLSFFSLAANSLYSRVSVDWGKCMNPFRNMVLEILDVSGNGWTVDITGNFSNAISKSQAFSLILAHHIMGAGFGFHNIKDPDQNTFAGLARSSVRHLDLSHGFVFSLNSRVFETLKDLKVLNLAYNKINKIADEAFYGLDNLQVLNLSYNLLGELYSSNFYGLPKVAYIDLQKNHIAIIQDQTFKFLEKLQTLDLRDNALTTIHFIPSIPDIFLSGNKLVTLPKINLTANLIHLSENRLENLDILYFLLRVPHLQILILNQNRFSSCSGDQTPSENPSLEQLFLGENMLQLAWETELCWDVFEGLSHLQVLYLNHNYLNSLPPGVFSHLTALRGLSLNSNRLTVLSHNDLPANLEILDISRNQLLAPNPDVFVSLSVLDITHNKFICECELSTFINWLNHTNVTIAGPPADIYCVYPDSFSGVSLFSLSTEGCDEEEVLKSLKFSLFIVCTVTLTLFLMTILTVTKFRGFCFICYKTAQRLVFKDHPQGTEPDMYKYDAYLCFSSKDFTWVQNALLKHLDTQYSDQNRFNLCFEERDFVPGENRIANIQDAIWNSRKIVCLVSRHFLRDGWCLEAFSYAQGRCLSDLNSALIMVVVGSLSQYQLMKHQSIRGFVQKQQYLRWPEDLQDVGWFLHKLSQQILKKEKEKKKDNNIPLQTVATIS
Outline: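 HEK293 cells stably expressing individual human TLRs or other innate immune receptors, used as reporter gene assays. Minimum effective concentration defined as the level giving a 3-fold rise over background.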

Toll-like receptor 7 = target: T1, Toll-like receptor 7 (Homo sapiens, UniProt Q9NYK1); assay: Agonist activity at TLR7 in human cryopreserved PBMC assessed as induction of IFNalpha production measured after 24 hrs
T1 sequence (Q9NYK1 whole entry): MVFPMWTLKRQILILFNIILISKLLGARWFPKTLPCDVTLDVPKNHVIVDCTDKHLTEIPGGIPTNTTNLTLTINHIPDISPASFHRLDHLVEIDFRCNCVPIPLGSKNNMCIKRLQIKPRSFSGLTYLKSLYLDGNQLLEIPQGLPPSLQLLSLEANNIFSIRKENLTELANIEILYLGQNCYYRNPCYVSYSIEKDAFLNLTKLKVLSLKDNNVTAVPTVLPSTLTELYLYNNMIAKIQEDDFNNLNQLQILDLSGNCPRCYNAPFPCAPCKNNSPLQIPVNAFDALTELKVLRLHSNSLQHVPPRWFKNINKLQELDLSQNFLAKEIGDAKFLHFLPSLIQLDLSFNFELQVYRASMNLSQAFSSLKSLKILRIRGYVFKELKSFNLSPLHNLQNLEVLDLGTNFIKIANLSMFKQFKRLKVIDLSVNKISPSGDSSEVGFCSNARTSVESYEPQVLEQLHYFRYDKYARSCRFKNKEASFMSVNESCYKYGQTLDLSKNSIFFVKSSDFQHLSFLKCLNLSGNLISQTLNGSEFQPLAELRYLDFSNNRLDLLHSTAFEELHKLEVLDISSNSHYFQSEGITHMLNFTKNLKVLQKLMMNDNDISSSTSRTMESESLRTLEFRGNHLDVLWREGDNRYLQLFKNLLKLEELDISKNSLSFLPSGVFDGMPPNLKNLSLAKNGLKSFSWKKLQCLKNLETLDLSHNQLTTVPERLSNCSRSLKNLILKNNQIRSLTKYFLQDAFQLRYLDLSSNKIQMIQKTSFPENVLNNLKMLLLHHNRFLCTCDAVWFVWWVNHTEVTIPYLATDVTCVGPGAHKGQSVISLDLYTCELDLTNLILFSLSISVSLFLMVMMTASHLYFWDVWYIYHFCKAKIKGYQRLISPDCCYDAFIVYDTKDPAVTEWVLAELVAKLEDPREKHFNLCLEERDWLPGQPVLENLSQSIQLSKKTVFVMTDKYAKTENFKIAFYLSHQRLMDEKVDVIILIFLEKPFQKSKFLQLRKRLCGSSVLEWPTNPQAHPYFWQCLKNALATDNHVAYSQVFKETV
Outline: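 Cryopreserved healthy-donor human PBMC, recovered 2 h at 37°C/5% CO2, then 100k cells/well in RPMI/10% FBS exposed 24 h at 37°C to a 10-point half-log dilution series (0.5% final DMSO). Supernatant IFNα-2a quantified by MSD electrochemiluminescence immunoassay. For the ratio, divided by the IL-12p40 EC50 from the same PBMC screen.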

[2] = Dissociation constant, pKa of the compound; format: physicochemical
[3] = Selectivity index, ratio of CC50 for human MT4 cells to EC50 for TLR8 in human cryopreserved PBMC assessed as induction of IL-12p40 production
[4] = Apparent permeability across apical to basolateral side in human Caco2 cells measured after 1 to 2 hrs by LC-MS/MS analysis; settings: Caco-2
[5] = Drug metabolism in human hepatocytes assessed as hydroxyl oxidation to the acid; format: ADME, cell-based, Hepatocyte
[6] = Volume of distribution at steady state in Sprague-Dawley rat at 1 mg/kg, iv administered as 30 mins infusion by HPLC-MS analysis; format: ADME, organism-based; settings: in vivo, read-out: Vdss
Outline: (§1)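 30-min intravenous infusion: Sprague Dawley rats 1 mg/kg, beagle dogs 0.25 mg/kg, cynomolgus monkeys 0.1 mg/kg; n = 3 per species, reported as mean ± SD.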

[7] = AUC (infinity) in Sprague-Dawley rat at 5 mg/kg, po administered via gavage by HPLC-MS analysis; format: ADME, organism-based; design: time infinity, route oral, dose 5 mg/kg; settings: in vivo
Outline: (§2)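 Oral dosing in 2% ethanol/40% PEG 300/58% 0.01N HCl: Sprague Dawley rats 5 mg/kg, beagle dogs 0.5 mg/kg, cynomolgus monkeys 3 mg/kg.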

[8] = Cmax in Sprague-Dawley rat at 5 mg/kg, po administered via gavage by HPLC-MS analysis; format: ADME, organism-based; design: route oral, dose 5 mg/kg; settings: in vivo; outline: as §2
[9] = Oral bioavailability in Sprague-Dawley rat at 5 mg/kg administered via gavage by HPLC-MS analysis; format: ADME, organism-based; settings: in vivo; outline: as §2
[10] = Cmax in Beagle dog at 0.5 mg/kg, po administered via gavage by HPLC-MS analysis; format: ADME, organism-based, Canis lupus familiaris; design: route oral, dose 0.5 mg/kg; settings: in vivo; outline: as §2
[11] = Clearance in cynomolgus monkey at 0.1 mg/kg, iv administered as 30 mins infusion by HPLC-MS analysis; format: ADME, organism-based, Macaca fascicularis; settings: in vivo; outline: as §1
[12] = Cmax in cynomolgus monkey at 3 mg/kg, po administered via gavage by HPLC-MS analysis; format: ADME, organism-based, Macaca fascicularis; design: route oral, dose 3 mg/kg; settings: in vivo; outline: as §2
[13] = target: T2, C-type lectin domain family 4 member E (Homo sapiens) (UniProt Q9ULY5); assay: Agonist activity at human Mincle receptor up to 10 uM; settings: dose microM <=10
T2 sequence (whole entry): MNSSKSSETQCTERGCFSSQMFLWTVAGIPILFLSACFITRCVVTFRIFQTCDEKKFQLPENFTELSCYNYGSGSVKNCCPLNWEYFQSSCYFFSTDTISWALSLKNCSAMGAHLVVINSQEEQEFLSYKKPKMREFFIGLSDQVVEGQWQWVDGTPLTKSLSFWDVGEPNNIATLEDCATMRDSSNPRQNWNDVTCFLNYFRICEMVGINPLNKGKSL

[14] = Immunomodulatory activity in human primary hepatocytes infected with HBV assessed as stimulation of CD8+T cell response to virus by measuring decrease in HBV RNA production treated with media from PBMC stimulated with 10 nM compound for 10 days by PCR analysis relative to control; format: functional; design: scale not given: the % may be the effect or the level left; settings: time 10 day
[15] = Immunomodulatory activity in human primary hepatocytes infected with HBV assessed as stimulation of CD8+T cell response to virus by measuring decrease in HBeAg production treated with media from PBMC stimulated with 10 nM compound for 10 days relative to control; format: functional; design: scale not given: the % may be the effect or the level left; settings: time 10 day
Hepatitis B virus = assay: Antiviral activity against HBV infected in human primary hepatocytes; format: functional, organism-based; settings: Primary hepatocyte

Structure (SMILES): CCCC[C@](C)(CO)Nc1nc(N)nc2cc(F)cnc12 [SELGANTOLIMOD]
- Activity [1]: inactive
- EC50 (Toll-like receptor 7): > 50 µM
- pKa [2]: 6.3
- Ratio CC50/EC50 [3]: 77
- Papp A→B [4]: 7.9 ×10⁻⁶ cm/s
- Drug metabolism [5]: Metabolite_Detected
- Vd [6]: 1.1 L/kg
- AUC(0-inf) [7]: 0.827 µM·h
- Cmax [8]: 517 nM
- bioavailability [9]: 8.8%
- Cmax [10]: 9.7 nM
- clearance [11]: 103 mL/min/kg
- Cmax [12]: 1.2 nM
- Activity [13]: inactive
- Activity [14]: >50%
- Activity [15]: >50%
- Activity (Hepatitis B virus): inactive
